Measurements taken from publication PMC6257985 (The FEBS journal, 2017).
Where no end group is shown, it is not given here. The star is where a group is joined. αGalNAc = CC(=O)N[C@@H]1[C@@H](O)[C@@H](O)[C@@H](CO)O[C@@H]1*

Experiments:
[1] = target: T1, recombinant Bauhinia forficata lectin (BfL) (Bauhinia forficata, UniProt P86993); assay: glyco-antigen microarray binding of BfL, apparent Kd; details: for RFUmax: carbohydrate array, maximum signal of the binding curve
T1 sequence (P86993 1-233): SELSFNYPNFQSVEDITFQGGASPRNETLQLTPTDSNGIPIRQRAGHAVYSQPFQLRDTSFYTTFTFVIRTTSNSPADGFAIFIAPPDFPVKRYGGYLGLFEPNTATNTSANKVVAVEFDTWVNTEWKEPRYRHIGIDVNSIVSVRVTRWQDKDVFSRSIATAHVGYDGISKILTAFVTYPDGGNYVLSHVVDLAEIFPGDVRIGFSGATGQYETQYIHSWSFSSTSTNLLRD
Procedure, shortened: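 His6-tagged lectin expressed in E. coli, refolded from inclusion bodies, and gel-filtered in 50 mM Hepes pH 7.5, 150 mM NaCl. Glycans on BSA or HSA (neoglycoproteins), some at high and low density. Arrays blocked overnight at 4 °C in 3% BSA TBS. Lectin dilutions in 1% BSA TBS with 2 mM CaCl2 and 0.05% Tween-20, duplicate wells, 2 h at 37 °C. Detected with anti-His then DyLight549 anti-mouse IgG. Fluorescence averaged, log2-transformed, apparent Kd fitted from binding curves.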

[2] = target: T2, recombinant Bauhinia forficata lectin (BfL-His6) (Bauhinia forficata, UniProt P86993 1-233); assay: peptide or protein array
T2 sequence: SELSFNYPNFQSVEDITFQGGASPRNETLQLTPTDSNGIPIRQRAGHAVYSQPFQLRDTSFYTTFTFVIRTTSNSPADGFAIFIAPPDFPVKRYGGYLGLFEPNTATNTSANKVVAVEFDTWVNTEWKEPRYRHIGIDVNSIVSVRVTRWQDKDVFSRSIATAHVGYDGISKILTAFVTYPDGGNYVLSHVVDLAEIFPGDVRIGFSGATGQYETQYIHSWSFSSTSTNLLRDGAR

[3] = target: all forms of the Tn antigen (Tn glycopeptides, 55 array components); assay: peptide or protein array
[4] = target: T3, Ac-A-Tn(Thr)-S-G - 05; assay: peptide or protein array
T3 sequence (peptide, N-terminal acetyl; Tn (GalNAc α-linked) on the second residue (Thr)): ATSG

[5] = target: T4, Ac-S-Ser(core 5)-S-G-18; assay: peptide or protein array
T4 sequence (peptide, N-terminal acetyl; core 5 (GalNAcα1-3GalNAcα1-) on the second residue (Ser)): SSSG

[6] = target: T5, Ac-S-Tn(Thr)-S-G - 04; assay: peptide or protein array
T5 sequence (peptide, N-terminal acetyl; Tn (GalNAc α-linked) on the second residue (Thr)): STSG

[7] = target: T6, Ac-S-Tn(Ser)-S-G - 22; assay: peptide or protein array
T6 sequence (peptide, N-terminal acetyl; Tn (GalNAc α-linked) on the second residue (Ser)): SSSG

[8] = target: T7, Ac-S-Thr(F1α)-S-G - 18; assay: peptide or protein array
T7 sequence (peptide, N-terminal acetyl; F1α (Galβ1-4GlcNAcβ1-6GalNAcα1-) on the second residue (Thr)): STSG

[9] = target: T8, Ac-S-Tn(Ser)-S-G - 04; assay: peptide or protein array
T8 sequence (peptide, N-terminal acetyl; Tn (GalNAc α-linked) on the second residue (Ser)): SSSG

[10] = target: ovine submaxillary mucin (ovine); assay: peptide or protein array
[11] = test system: rabbit erythrocytes; details: natural BfL from seeds; cited from earlier work
[12] = test system: MCF7 human breast cancer cell line; details: natural BfL from seeds; after 72 hours at 2.5 µM; cited from earlier work
[13] = test system: human cancer cell lines of the NCI-60 panel; assay: NCI-60 Human Tumor Cell Lines Screen, One Dose Assay; format: cell-based; details: 1.85 μM
Procedure, shortened: (§1)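 Recombinant His-tagged test lectin, refolded from E. coli inclusion bodies, was gel-filtered into 50 mM Hepes pH 7.5, 150 mM NaCl before use. NCI DTP ran a one-dose screen at 1.85 μM following its published protocols. Read-out was SRB colorimetric total protein in non-lysed cells. Growth percent is relative to drug-free medium, averaged over two experiments.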

[14] = test system: melanoma LOX IMVI cell line; assay: NCI-60 One Dose Assay; format: cell-based, human; details: 1.85 μM, SRB assay, 5% serum, average of two experiments
Procedure, shortened: as §1

[15] = solubility of recombinant BfL; format: physicochemical
Procedure, shortened: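 Recombinant His6-tagged lectin was expressed in bacteria, recovered from inclusion bodies and refolded at 5 °C. It was then dialysed overnight against 50 mM Tris-HCl pH 7.5, 0.2 M NaCl, 1 mM CaCl2, and concentrated to 8-10 mg/ml at room temperature for storage at −80 °C. The preceding purification and refolding steps were run at 5 °C.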

[16] = test system: normal and several types of cancer cells; details: natural BfL from seeds; cited from earlier work
[17] = test system: human erythrocytes originating from all blood types; details: natural BfL from seeds; cited from earlier work

## -G-V-T-S-A-P-D-T-R-P-A-P-G-S- Tn(Thr)-A-P-P-A (GVTSAPDTRPAPGST(αGalNAc)APPA; also: conjugated to albumin carrier (BSA or HSA)) [Muc1-Tn15]
[1]
  RFUmax: 17917 RFU

## Ac-S-Tn(Ser)-V-G-13: Tn glycopeptide on BSA or HSA, array component (Ac-SS(αGalNAc)VG; also: on BSA or HSA carrier)
[1]
  RFUmax: 17255 RFU

## AzHex-P-D-Tn(Thr)-R-P-NH2-07: Tn glycopeptide on BSA or HSA, array component (AzHex-PDT(αGalNAc)RP-NH2; also: on BSA or HSA carrier)
[1]
  RFUmax: 15559 RFU

## GalNAcα1-3(Fucα1-2)Gal [BG-A -19]
[1]
  RFUmax: 15700 RFU

## GalNAcα1-3Gal [GalNAcα1-3Gal - 17]
[1]
  binding of BfL on glycan microarray (in words): strong binding
  RFUmax: 17826 RFU

## GalNAcα1-3GalNAcα1-Ser (Ac-SSSG; not fully specified (residue 2); also: on BSA or HSA carrier) [Ac-S-Ser(core 5)-S-G-18]
[1]
  binding of BfL on glycan microarray (in words): good binder
  RFUmax: 18580 RFU

## GalNAcα1-3GalNAcβ1-3Galα1-4Galβ [Forssman Tetra-BSA - 13]
[1]
  binding of BfL on glycan microarray (in words): strong binding
  RFUmax: 18518 RFU

## GalNAcα1-6Galβ [GalNAcα1-6Galβ - 22]
[1]
  binding of BfL on glycan microarray (in words): strong binding
  RFUmax: 19055 RFU

## GalNAcβ1-3Galα1-3Galβ [iGb4]
[1]
  binding of BfL on glycan microarray (in words): strong binding

## GalNAcβ1-3Galα1-4Galβ1-4GlcNAcβ [Gb4 - 09]
[1]
  binding of BfL on glycan microarray (in words): strong binding
  RFUmax: 14003 RFU
[1]; read-out: App Kd, apparent Kd, multivalent avidity on carbohydrate array
  Kd: 0.68 nM

## GalNAcβ1-4Galβ [GA2di - 37]
[1]
  binding of BfL on glycan microarray (in words): strong binding
  RFUmax: 17241 RFU

## GalNAcβ1-4GlcNAcβ [LDN-Sp - 14]
[1]
  binding of BfL on glycan microarray (in words): strong binding
  RFUmax: 18291 RFU

## Galβ1-4GlcNAcβ1-6GalNAcα1-Thr (Ac-ST(Galβ1‑4GlcNAcβ1‑6GalNAcα1)SG; also: on BSA or HSA carrier) [Ac-S-Thr(F1α)-S-G - 18]
[1]
  RFUmax: 17214 RFU

## Ac-APGST(αGalNAc)APPAG [Ac-A-P-G-S-Tn(Thr)-A-P-P-A-G-03]
[2]
  Kd: 0.65 nM

## AzHex-PDT(αGalNAc)RP-NH2 [AzHex-P-D-Tn(Thr)-R-P-NH2-07]
[2]
  Kd: 1.25 nM

B1: recombinant Bauhinia forficata lectin (BfL-His6) (natural protein)
chain: T2 sequence
[3]
  Kd: 0.4 to 1.2 nM
[4]
  Kd: 0.63 nM
[5]
  Kd: 1.02 nM
[6]
  Kd: 0.71 nM
[7]
  Kd: 0.65 nM
[8]
  Kd: 2.51 nM
[9]
  Kd: 0.75 nM
[10]
  Kd: 10.7 nM

B2: BfL: recombinant Bauhinia forficata lectin expressed in E. coli and refolded, non-glycosylated, C-terminal His6 tag, dimeric (protein)
chain: T2 sequence
modifications: left off: His6, C-terminal, kept
[11]
  concentration that agglutinates erythrocytes: ≥ 1 µg/mL
[12]
  inhibition of viability: 35%
[13]
  cytotoxic effects: No cytotoxic effects
[13]; observed for five cell lines of different cancers
  growth inhibition, strong effect, five cell lines: > 50%
[13]; share of the cell lines of the panel
  cell lines not inhibited: About 50%
[14]
  growth inhibition: over 95%
[15]; 5 °C, compared with room temperature
  solubility (in words): decreases
[15]; room temperature
  solubility: 8000 to 10000 µg/mL
[16]
  cytotoxicity (in words): non-cytotoxic
[17]
  concentration that agglutinates erythrocytes: ≥ 1 µg/mL
